Test results: article PMC10951637 (iScience, 2024)

Experiments:
[1] = phase 2b, oral, adults with obesity; cited from earlier work
[2] = tested on: blood glucose of non-fasted db/db mice; test: Hypoglycemic duration assay; assay type: in vivo, C57BL/6 db/db mice; conditions: single s.c. dose 25 nmol/kg, 0 to 36 h, n = 5
Summary of the method: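 Non-fasted male C57BL/6 db/db mice with free food and water were randomised into groups (n = 5). Each got one s.c. dose of 25 nmol/kg test compound, or PBS as control. Tail-blood glucose was read by glucometer at 0, 0.5, 1, 2, 4, 6, 8, 10, 24 and 36 h. […] Data are mean ± SD, one-way ANOVA with Tukey test.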

diabetic db/db mice = test: Chronic efficacy study; assay type: in vivo; conditions: for HbA1c value attenuated from baseline / body weight increase: 25 nmol/kg s.c. once daily for 4 weeks, n = 5; for reduction of AUC glucose 0–210 min, OGTT day 15: chronic study, 25 nmol/kg s.c. once daily, day 15, n = 5
[3] = cited from earlier work
[4] = phase III study (SURPASS-1), across all doses

## N#Cc1ccc(COc2cccc(C3CCN(Cc4nc5ccc(C(=O)O)cc5n4C[C@@H]4CCO4)CC3)n2)c(F)c1 [Danuglipron]
[1]
  discontinuation rate: greater than 50%
  rate of diarrhea: 25%
  rate of nausea: 73%
  rate of vomiting: 47%

## exendin-4: GLP-1R mono-agonist
[2]
  glucose AUC0–36h (in words): comparable to that of the PBS group
Diabetic db/db mice
  HbA1c value attenuated from baseline: approximately 15%
  body weight increase: ~6.9%
  reduction of AUC glucose 0–210 min, OGTT day 15: ~18%

## liraglutide
Diabetic db/db mice
  HbA1c value attenuated from baseline: ~30%
  body weight increase: ~7.4%
  reduction of AUC glucose 0–210 min, OGTT day 15: ~40%

## tirzepatide: imbalanced GLP-1R/GIPR co-agonist, fatty diacid conjugated to K
[3]; in T2D treatment and in obesity independent of diabetes
  weight loss: more than 20%
[3]; [4]
  incidence of gastrointestinal disorders: 28–41%
  study drug discontinuation: 3–7%
